Data from ChEMBL document CHEMBL4431330, “3-Arylpropionylhydroxamic acid derivatives as Helicobacter pylori urease inhibitors: Synthesis, molecular docking and biological evaluation” (Bioorg Med Chem, 2016).
Calls of active or inactive are those of the source. No cut-off for these calls is given here.

Tests used:
[1] = target: T1, Urease subunit alpha/Urease subunit beta (Helicobacter pylori (strain ATCC 700392 / 26695) (Campylobacterpylori), UniProt P69996); experiment: Inhibition of Helicobacter pylori urease using urea as substrate assessed as ammonia production after 50 mins by indophenol method; type: protein-complex assay
T1 sequence (P69996 whole entry): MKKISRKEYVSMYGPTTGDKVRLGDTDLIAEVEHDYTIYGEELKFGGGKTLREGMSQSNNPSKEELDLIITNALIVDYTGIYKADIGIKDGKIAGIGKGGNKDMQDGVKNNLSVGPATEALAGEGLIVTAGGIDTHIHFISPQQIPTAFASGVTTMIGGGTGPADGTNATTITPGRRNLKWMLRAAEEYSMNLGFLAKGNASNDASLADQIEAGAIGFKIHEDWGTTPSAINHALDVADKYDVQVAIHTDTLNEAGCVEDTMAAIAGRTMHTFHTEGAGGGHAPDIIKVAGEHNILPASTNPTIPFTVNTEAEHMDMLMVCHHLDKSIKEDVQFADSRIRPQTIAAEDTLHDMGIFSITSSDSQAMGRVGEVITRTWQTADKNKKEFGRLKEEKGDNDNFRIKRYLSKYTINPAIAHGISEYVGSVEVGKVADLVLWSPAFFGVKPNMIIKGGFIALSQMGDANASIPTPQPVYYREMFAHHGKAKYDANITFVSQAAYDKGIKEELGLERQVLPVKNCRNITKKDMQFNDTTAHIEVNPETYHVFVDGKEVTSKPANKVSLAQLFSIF
T1 sequence (P14916 whole entry, further chain): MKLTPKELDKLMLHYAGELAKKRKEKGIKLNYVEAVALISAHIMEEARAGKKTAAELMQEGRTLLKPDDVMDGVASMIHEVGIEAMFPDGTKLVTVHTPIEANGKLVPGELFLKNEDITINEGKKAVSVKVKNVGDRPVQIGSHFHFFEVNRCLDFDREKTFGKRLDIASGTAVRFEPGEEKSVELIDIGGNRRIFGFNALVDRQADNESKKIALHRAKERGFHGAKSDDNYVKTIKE
Method in brief: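 Urease prepared from H. pylori grown 24 h at 37 °C in Brucella broth with 10% heat-inactivated horse serum under microaerobic conditions. Cells washed in PBS pH 7.4, sonicated with protease inhibitors, desalted on Sephadex G-25, stored in glycerol at 4 °C. Enzyme (10 U) pre-incubated with compound 50 min at 37 °C. Ammonia read by absorbance (indophenol method).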

[2] = target: T2, Urease subunit alpha/Urease subunit beta (Helicobacter pylori (strain ATCC 700392 / 26695) (Campylobacterpylori)) (UniProt P69996+P14916); experiment: Mixed inhibition of Helicobacter pylori urease assessed as dissociation of enzyme-urea-inhibitor complex by non-linear fitting analysis
T2 sequence (P14916 whole entry, looked up): as the sequence (P14916 whole entry, further chain) above
T2 sequence (P69996 whole entry, looked up): as the sequence (P69996 whole entry) above

[3] = target: T2, Urease subunit alpha/Urease subunit beta (Helicobacter pylori (strain ATCC 700392 / 26695) (Campylobacterpylori)); experiment: Potency index, ratio of acetohydroxamic acid IC50 to compound IC50 for Helicobacter pylori urease; type: protein-complex assay
Method in brief: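 Ratio of the acetohydroxamic acid IC50 to the compound IC50. […] Ammonia formed from urea was then read by the Weatherburn indophenol method.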

[4] = Protein binding in rabbit plasma after 20 mins by ultra-filtration method; type: ADME, cell-free, Oryctolagus cuniculus; settings: read-out: PPB (converted)
Method in brief: (§1)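 Ultrafiltration, in triplicate. Compound was incubated with human plasma or freshly collected rabbit plasma for 20 min at 37 °C. Samples were then centrifuged through filter devices at 5000 r/min for 15 min at 37 °C. Initial plasma and ultrafiltrate were diluted 8-fold and read by UV-vis. Nonspecific membrane binding was corrected using PBS spiked at the same concentration. % bound = (1 − Cf/(C0(1−NBS)))×100.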

[5] = Protein binding in human plasma after 20 mins by ultra-filtration method; type: ADME, cell-free; settings: read-out: PPB (converted); method in brief: as §1
[6] = target: T1, Urease subunit alpha/Urease subunit beta; experiment: Inhibition of Helicobacter pylori urease using urea as substrate assessed as inhibition constant for enzyme-inhibitor complex by non-linear fitting analysis; type: protein-complex assay
Method in brief: (§2)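 Urease came from H. pylori grown 24 h at 37 °C in Brucella broth with 10% heat-inactivated horse serum under microaerobic conditions. Washed cells were sonicated with protease inhibitors, desalted on Sephadex G-25, and stored in glycerol. Ammonia production rate (indophenol) was measured across urea gradients below 4 mM at each inhibitor level. V–[S] curves were fitted nonlinearly. Fitted constants b and c were plotted linearly against [I], and Ki and Ki′ were taken from the X-axis intercepts.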

[7] = target: T1, Urease subunit alpha/Urease subunit beta; experiment: Inhibition of Helicobacter pylori urease using urea as substrate assessed as inhibition constant for enzyme-urea-inhibitor complex by non-linear fitting analysis; type: protein-complex assay; method in brief: as §2
[8] = target: T1, Urease subunit alpha/Urease subunit beta; experiment: Substrate inhibition of Helicobacter pylori urease in presence of >4 mM urea by indophenol method; type: protein-complex assay
Method in brief: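 No inhibitor. H. pylori urease velocity (indophenol ammonia read-out) was measured against a range of urea concentrations. Km and the substrate-inhibition constant Ksi were obtained by nonlinear least-squares fitting of V = Vmax[S]/(Km + [S] + [S]²/Ksi).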

SMILES | IC50 [1] [µM] | also measured
CN(O)C(=O)CC(O)c1ccccc1Cl (stereo not drawn) | 56.6 | –
CN(O)C(=O)CC(O)c1ccc(Cl)cc1 (stereo not drawn) | 87.4 | –
COc1ccc(C(O)CC(=O)N(C)O)cc1OC (stereo not drawn) | 405 | –
CN(O)C(=O)CC(O)c1cc(Cl)ccc1OCc1ccccc1 (stereo not drawn) | 26.2 | –
CN(O)C(=O)CC(O)c1ccc(F)cc1 (stereo not drawn) | 77.2 | –
COc1ccc(C(O)CC(=O)N(C)O)cc1 (stereo not drawn) | 328 | –
CN(O)C(=O)CC(O)c1cc(Cl)ccc1O (stereo not drawn) | 30.5 | –
CN(O)C(=O)CC(O)c1cccc(Cl)c1 (stereo not drawn) | 48 | –
COc1ccccc1C(O)CC(=O)N(C)O (stereo not drawn) | 84 | –
COc1cccc(C(O)CC(=O)N(C)O)c1 (stereo not drawn) | 89.2 | –
O=C(CC(O)c1ccc(Cl)cc1Cl)NO (stereo not drawn) | 13.4 | –
CN(O)C(=O)CC(O)c1ccc(OCc2ccccc2)c(OCc2ccccc2)c1 (stereo not drawn) | 376 | –
CC(=O)NO [ACETOHYDROXAMIC ACID] | 23.8 | –
CN(O)C(=O)CC(O)c1ccc(OCc2ccccc2)cc1 (stereo not drawn) | 198 | –
O=C(CC(O)c1cc(Cl)ccc1O)NO (stereo not drawn) | 1.1 | inhibition [2]: Active; Ratio IC50 [3]: > 20; fraction unbound at 20 min [4]: 0.548; fraction unbound at 20 min [5]: 0.472; Ki [6]: 4.79 µM; Ki [7]: 1.21 µM
CN(O)C(=O)CC(O)c1cccc(Cl)c1Cl (stereo not drawn) | 95.8 | –
O=C(CC(O)c1cc(Cl)ccc1OCc1ccccc1)NO (stereo not drawn) | 0.15 | inhibition [2]: Active; Ratio IC50 [3]: > 20; fraction unbound at 20 min [4]: 0.562; fraction unbound at 20 min [5]: 0.626; Ki [6]: 0.404 µM; Ki [7]: 0.373 µM
CN(O)C(=O)CC(O)c1ccc(Br)cc1 (stereo not drawn) | 97.6 | –
CN(O)C(=O)CC(O)c1cccc(Br)c1 (stereo not drawn) | 78.2 | –
CN(O)C(=O)CC(O)c1c(Cl)cccc1Cl (stereo not drawn) | 77.9 | –
CN(O)C(=O)CC(O)c1ccc(Cl)c(Cl)c1 (stereo not drawn) | 90.4 | –
NC(N)=O [UREA] | – | Ki [8]: 6470 µM
CN(O)C(=O)CC(O)c1ccc(Cl)cc1Cl (stereo not drawn) | 367 | –
CN(O)C(=O)CC(O)c1ccc(N(C)C)cc1 (stereo not drawn) | 287 | –
CN(O)C(=O)CC(O)c1cccc(F)c1 (stereo not drawn) | 71.2 | –
COc1cc(C(O)CC(=O)N(C)O)ccc1OCc1ccccc1 (stereo not drawn) | 258 | –
